Reference: ChEMBL document CHEMBL1131035, “Tripeptide aldehyde inhibitors of human rhinovirus 3C protease: design, synthesis, biological evaluation, and cocrystal structure solution of P1 glutamine isosteric replacements” (J Med Chem, 1998)
Structures can show the parent of a compound that is named as a salt. Starred links: 1 amine or outer side, 2 acyl side, 3 side chain; linkers in the order of their positions; H or OH if unused. Non-standard residues stand in square brackets, D forms with d. Residues, ends and D or L forms follow the SMILES beside them. Groups on a side chain read outwards from the residue. *: point of attachment. Met(O) = CS(=O)CC[C@H](N)C(=O)O; Isobutyryl = CC(C)C(=O)*; Cbz = O=C(OCc1ccccc1)*; Dap = NC[C@H](N)C(=O)O; Boc = CC(C)(C)OC(=O)*; CO = O=C([*:1])[*:2]; Propionyl = CCC(=O)*; Tfa = O=C(C(F)(F)F)*; Bz = O=C(c1ccccc1)*; Ms = CS(=O)(=O)*; Moc = COC(=O)*; For = O=C*

Experiments:
[1] = molecular target: T1, Human rhinovirus A protease (Human rhinovirus sp., UniProt Q4U254); test: Binding affinity against HRV-14 3C protease.
T1 sequence (Q4U254 whole entry): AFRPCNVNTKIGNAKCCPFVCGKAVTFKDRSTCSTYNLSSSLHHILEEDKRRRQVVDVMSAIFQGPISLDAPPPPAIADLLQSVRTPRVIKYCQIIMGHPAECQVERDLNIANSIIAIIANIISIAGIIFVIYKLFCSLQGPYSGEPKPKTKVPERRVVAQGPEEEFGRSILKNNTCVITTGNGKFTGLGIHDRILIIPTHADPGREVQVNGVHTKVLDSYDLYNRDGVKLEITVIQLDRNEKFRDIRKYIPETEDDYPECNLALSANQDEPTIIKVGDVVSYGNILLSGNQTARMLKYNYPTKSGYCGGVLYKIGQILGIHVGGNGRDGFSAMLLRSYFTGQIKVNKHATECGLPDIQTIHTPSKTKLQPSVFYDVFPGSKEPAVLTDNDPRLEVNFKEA
Method in brief: (§1)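 Recombinant 3C protease of the named HRV serotype, expressed and purified. Ki was determined by a continuous fluorescence resonance energy transfer cleavage assay, with 5 mM dithiothreitol included in the assay. Reported standard deviation ±10%.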

[2] = Toxic concentration on HRV-14 infected H1- HeLa cells by protection assay.; type: toxicity, cell-based; conditions: human, H1-HeLa cells infected with HRV-14; read-out: TC50 (the source's name)
Method in brief: (§2)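 Cell protection assay in H1-HeLa cells infected with the named HRV serotype, using virus stocks propagated in H1-HeLa cells. Values reported are the 50% effective concentration (EC50), the 50% toxic concentration (TC50) and the therapeutic index (TI).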

[3] = Therapeutic Index against HRV-14 virus infection; type: organism-based; conditions: rhinovirus b14, H1-HeLa cells; read-out: TI; method in brief: as §2
[4] = test system: Human rhinovirus sp.; test: Effective concentration in HRV-14 infected H1- HeLa cells by protection assay.; type: functional, organism-based; method in brief: as §2
[5] = test system: HeLa; test: Effective concentration was measured on HRV-16 infected H1- HeLa cells by protection assay.; type: functional, cell-based; conditions: Homo sapiens; method in brief: as §2
[6] = molecular target: T1, Human rhinovirus A protease; test: Binding affinity was measured against HRV-16 3C protease; method in brief: as §1
[7] = Toxic concentration was measured on HRV-89 infected H1- HeLa cells by protection assay.; type: ADME, cell-based; conditions: human, H1-HeLa cells infected with HRV-89; read-out: TC50 (the source's name); method in brief: as §2
[8] = molecular target: T1, Human rhinovirus A protease; test: Binding affinity was measured against HRV-89 3C protease; method in brief: as §1
[9] = test system: HeLa; test: Effective concentration was measured on HRV-89 infected H1- HeLa cells by protection assay.; type: functional, cell-based; conditions: Homo sapiens; method in brief: as §2
[10] = molecular target: T1, Human rhinovirus A protease; test: Binding affinity was measured against HRV-2 3C protease; method in brief: as §1
[11] = Toxic concentration was measured on HRV-2 infected H1- HeLa cells by protection assay.; type: ADME, cell-based; conditions: human, H1-HeLa cells infected with HRV-2; read-out: TC50 (the source's name); method in brief: as §2
[12] = test system: HeLa; test: Effective concentration was measured on HRV-2 infected H1- HeLa cells by protection assay.; type: functional, cell-based; conditions: Homo sapiens; method in brief: as §2
[13] = Toxic concentration was measured on HRV-16 infected H1- HeLa cells by protection assay.; type: ADME, cell-based; conditions: human, H1-HeLa cells infected with HRV-16; read-out: TC50 (the source's name); method in brief: as §2

Compound	Ki [1]	CC50 [2]	selectivity ratio [3]	EC50 [4]	other results
CCC(=O)NC[C@@H](C=O)NC(=O)[C@H](Cc1ccccc1)NC(=O)[C@H](CC(C)C)NC(=O)OCc1ccccc1 (Cbz-Leu-Phe-[Dap](Propionyl)-aldehyde)	0.007 µM	> 100 µM	> 77	1.3 µM	
CC(=O)N(C)C[C@@H](C=O)NC(=O)[C@H](Cc1ccccc1)NC(=O)[C@H](CC(C)C)NC(=O)OCc1ccccc1	0.469 µM	100 µM	19	5.2 µM	
COC(=O)NC[C@@H](C=O)NC(=O)[C@H](Cc1ccccc1)NC(=O)[C@H](CC(C)C)NC(=O)OCc1ccccc1 (Cbz-Leu-Phe-[Dap](Moc)-aldehyde)	0.132 µM	56.2 µM	11	5 µM	
CC(C)C[C@H](NC(=O)OCc1ccccc1)C(=O)N[C@@H](Cc1ccccc1)C(=O)N[C@H](C=O)CNC(=O)C(F)(F)F (Cbz-Leu-Phe-[Dap](Tfa)-aldehyde)	0.146 µM	25 µM	14	1.8 µM	
CC(C)C[C@H](NC(=O)OCc1ccccc1)C(=O)N[C@@H](Cc1ccccc1)C(=O)N[C@H](C=O)CCC(N)=O (Cbz-Leu-Phe-Gln-aldehyde)	3.6 µM	398 µM	6	66 µM	
CC(C)C[C@H](NC(=O)OCc1ccccc1)C(=O)N[C@@H](Cc1ccccc1)C(=O)N[C@H](C=O)CNC(=O)c1ccccc1 (Cbz-Leu-Phe-[Dap](Bz)-aldehyde)	0.012 µM	51.2 µM	51	1 µM	
CC(C)C[C@H](NC(=O)OCc1ccccc1)C(=O)N[C@@H](Cc1ccccc1)C(=O)N[C@H](C=O)CCC#N	0.19 µM	31 µM	4	8 µM	
CC(=O)NC[C@@H](C=O)NC(=O)[C@H](Cc1ccccc1)NC(=O)[C@H](CC(C)C)NC(=O)OCc1ccccc1 (Cbz-Leu-Phe-[Dap](Ac)-aldehyde)	0.006 µM	316 µM	132	2.4 µM	EC50 [5]: 2.1 µM; Ki [6]: 0.069 µM; CC50 [7]: > 100 µM; Ki [8]: 0.036 µM; EC50 [9]: 2.2 µM; Ki [10]: 0.16 µM; CC50 [11]: > 100 µM; EC50 [12]: 3.1 µM; CC50 [13]: > 100 µM
CC(C)C[C@H](NC(=O)OCc1ccccc1)C(=O)N[C@@H](Cc1ccccc1)C(=O)N[C@H](C=O)CNC(=O)c1ccno1	0.005 µM	59.5 µM	40	1.5 µM	
CC(C)C[C@H](NC(=O)OCc1ccccc1)C(=O)N[C@@H](Cc1ccccc1)C(=O)N[C@H](C=O)CC[S+](C)[O-] (stereo partly drawn) (Cbz-Leu-Phe-[Met(O)]-aldehyde)	0.005 µM	> 100 µM	> 22	4.5 µM	
CC(C)C[C@H](NC(=O)OCc1ccccc1)C(=O)N[C@@H](Cc1ccccc1)C(=O)N[C@H](C=O)CCC(=O)NC(c1ccccc1)(c1ccccc1)c1ccccc1	0.04 µM	15.8 µM		> 15.8 µM	
CC(C)C[C@H](NC(=O)OCc1ccccc1)C(=O)N[C@@H](Cc1ccccc1)C(=O)N[C@H](C=O)CNS(C)(=O)=O (Cbz-Leu-Phe-[Dap](Ms)-aldehyde)	0.64 µM	63 µM	3	20 µM	
CC(C)C[C@H](NC(=O)OCc1ccccc1)C(=O)N[C@@H](Cc1ccccc1)C(=O)N[C@H](C=O)CNC(=O)OC(C)(C)C (Cbz-Leu-Phe-[Dap](Boc)-aldehyde)	0.066 µM	56.2 µM	28	2 µM	
CC(C)C[C@H](NC(=O)OCc1ccccc1)C(=O)N[C@@H](Cc1ccccc1)C(=O)N[C@H](C=O)CNC=O (Cbz-Leu-Phe-[Dap](For)-aldehyde)	0.073 µM	206 µM	129	1.6 µM	
CC(C)C[C@H](NC(=O)OCc1ccccc1)C(=O)N[C@@H](Cc1ccccc1)C(=O)N[C@H](C=O)CN1CCCC1=O	0.052 µM	> 100 µM	> 25	4 µM	
CC(C)C[C@H](NC(=O)OCc1ccccc1)C(=O)N[C@@H](Cc1ccccc1)C(=O)N[C@H](C=O)CCC(=O)N(C)C (Cbz-Leu-Phe-Glu(NMe2)-aldehyde)	0.005 µM	63 µM	48	1.3 µM	
CC(C)C[C@H](NC(=O)OCc1ccccc1)C(=O)N[C@@H](Cc1ccccc1)C(=O)N[C@H](C=O)CNC(=O)C(C)C (Cbz-Leu-Phe-[Dap](Isobutyryl)-aldehyde)	0.018 µM	18 µM	5	4 µM	
CC(C)C[C@H](NC(=O)OCc1ccccc1)C(=O)N[C@@H](Cc1ccccc1)C(=O)N[C@H](C=O)CNC(=O)N(C)C (Cbz-Leu-Phe-[Dap]([CO-NMe2])-aldehyde)	0.01 µM	99 µM	47	2.1 µM	
